Only some compounds are listed: those with a hit (about 2.2% of all), similar ones and a draw of the others.
dFosB act-1 = activators of mouse delta FosB homodimer. purified delta FosB, TAMRA-CDK5 oligo fluorescence polarization; percent of positive-control signal above neutral wells. P13346. activation, % at 25 µM. AID 493131. 340,000 compounds, 0.99% hits;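 active = mean activation above about 17%, with every replicate also reaching it, limit read from the data, passing the limit was not always enough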
Target sequence (P13346 whole entry, looked up): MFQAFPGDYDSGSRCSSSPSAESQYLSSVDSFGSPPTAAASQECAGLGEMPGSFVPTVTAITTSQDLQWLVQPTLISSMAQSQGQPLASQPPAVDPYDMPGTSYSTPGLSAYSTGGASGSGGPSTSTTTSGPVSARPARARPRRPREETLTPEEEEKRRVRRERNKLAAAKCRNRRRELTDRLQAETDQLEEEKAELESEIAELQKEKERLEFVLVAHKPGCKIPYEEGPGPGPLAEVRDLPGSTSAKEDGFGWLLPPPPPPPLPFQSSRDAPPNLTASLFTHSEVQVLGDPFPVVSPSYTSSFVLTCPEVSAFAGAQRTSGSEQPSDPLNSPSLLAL
S100A4 MyoIIA = blocks human S100A4 binding to myosin IIA peptide; 360,000 compounds, 0.14% hits; P26447; S100A4/TAMRA-MyoIIA peptide fluorescence polarization; inhibition, % at 10.7 µM;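 active = mean inhibition of at least 70% across replicates, with every replicate also reaching that level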
Target sequence (P26447 whole entry, looked up): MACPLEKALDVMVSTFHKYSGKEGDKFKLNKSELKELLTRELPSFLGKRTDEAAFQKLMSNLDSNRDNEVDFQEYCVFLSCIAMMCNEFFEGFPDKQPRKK
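Material: S100A4 monomer protein | Medium: HEPES pH 7.2 with CaCl2, KCl, NaCl, DTT, Triton | Reagent: Labelled myosin peptide probe, 5 nM | Doses: One dose per compound | Times: 5 min incubation before reading | Benchmarks: Neutral control DMSO, positive control TFP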
CFTR F508del cor = CFTR F508del correction in bronchial cells | CFBE cells, YFP halide quenching; stimulated with forskolin plus potentiator P3; % fluorescence drop versus neutral controls | activity (quench increase), % at 7.58 µM | 350,000 compounds, 0.36% hits | AID 720511;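 active = mean added fluorescence quench of at least 8% versus neutral control, with both replicates also reaching 8%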;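 also: cells transiently co-express mutant CFTR-F508del with the halide-sensitive YFP; corrector assay measuring rescue of mutant channel to the surface after 24 h compound exposure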
FGF22 binding = binders of recombinant human FGF22 by thermal shift. Q9HCT0. SYPRO orange fluorescence; percent of sucrose octasulfate shift, DMSO zero. activity (Tm shift, normalised), % at 9.99 µM. 340,000 compounds, 1.5% hits;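 active = mean Tm shift, scaled 0 neutral to 100 positive control, at about 1.3% or above, every replicate too, limit read from the data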
Target sequence (Q9HCT0 whole entry, looked up): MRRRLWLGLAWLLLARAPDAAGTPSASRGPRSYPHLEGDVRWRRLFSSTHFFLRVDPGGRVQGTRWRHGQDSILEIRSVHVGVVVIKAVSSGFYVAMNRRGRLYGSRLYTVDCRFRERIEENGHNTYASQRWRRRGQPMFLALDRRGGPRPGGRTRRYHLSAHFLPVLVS
dFosB act-2 = activators of mouse delta FosB homodimer DNA binding | purified delta FosB, TAMRA-CDK5 oligo fluorescence polarization; normalised: neutral wells 0, positive control 100 | 2,400 tested, under 10 active | activation, % at 24.9 µM | AID 588690 | shares compounds with dFosB act-1;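 active = highest replicate activation at or above 34% and every replicate reaching that threshold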;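 also: higher polarization means more probe DNA bound by delta FosB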
The depositor's hits bear a star; . = not tested or not shown.

SMILES	dFosB act-1	S100A4 MyoIIA	CFTR F508del cor	FGF22 binding	dFosB act-2
CO[C@H]1CN(C)C(=O)c2ccc(NC(=O)C3CC3)cc2OC[C@H](C)N(Cc2ccccc2)C[C@H]1C	.	0.4	-0.5	-0.6	.
O=C(C[C@H]1C=C[C@H](NS(=O)(=O)c2ccc(F)cc2)[C@H](CO)O1)NC1CCC1	.	6.0	-0.9	-0.2	.
O=C(Cn1cnc2c(nnn2-c2ccccc2)c1=O)NCc1ccc(F)cc1	19.1*	-2.7	3.2	-0.1	4.5
Cc1nn(Cc2c(Cl)cccc2Cl)c(Cl)c1/C=N/NC(=O)c1cccnc1	55.5*	-5.3	1.1	-0.2	3.7
Cc1ccc(NC(=O)Cn2cc(C(F)(F)F)cc(Cl)c2=O)cc1Cl	22.7*	36.7	-2.3	0.4	5.6
COc1ccc(CN(C)C[C@H]2Oc3c(NS(=O)(=O)c4cn(C)cn4)cccc3C(=O)N([C@H](C)CO)C[C@H]2C)cc1	.	-13.2	0.5	-0.1	.
O=C(NCC[C@@H]1CC[C@@H](NC(=O)C2CC2)[C@H](CO)O1)c1ccc(F)cc1	.	-15.0	-1.3	-0.2	.
O=C(C[C@H]1CC[C@H]2[C@@H](COC[C@H](O)CN2CC2CCCCC2)O1)NCc1ccc(F)cc1	.	3.3	-1.8	-0.3	.
O=C(CCN1C(=O)/C(=C/c2ccc(Cl)cc2)SC1=S)NC1C=CS(=O)(=O)C1 (configuration not stated)	-6.8	29.8	0.1	0.1	.
COc1ccc(C(=O)Nc2nnc(S(=O)(=O)N(C)Cc3ccc(F)cc3)s2)cc1OC	23.2*	-2.7	-2.9	0.0	4.8
Cc1nn(CC(=O)NCCc2cccs2)c(=O)c2cc3ccccc3n12	26.4*	-4.1	-0.3	0.3	3.8
O=C(N/N=C/c1ccc(-c2ccccc2Cl)o1)c1ccccc1	32.0*	.	.	.	0.3
CCCC(C(=O)NC1CCCC1)N(C(=O)c1snc(C(N)=O)c1N)c1ccc(F)cc1 (configuration not stated)	24.1*	-0.1	2.7	-0.2	1.7
Cc1ccccc1NC(=O)CSc1nc(N)c(C#N)c(-c2cccs2)c1C#N	60.6*	.	.	.	3.4
COc1ccc(N2CCc3c(C)nc4c(OC)cc(OC)cc4c32)c(OC)c1	1.9	.	.	.	.
CCN(CC)CCNC(=O)CCc1c(C)nc2c(c(C)nn2-c2ccc(C)c(C)c2)c1C	19.6*	-7.6	0.3	-0.1	1.2
COc1ccccc1-c1cn(CC[C@H]2CC[C@H](NC(=O)C3CC3)[C@@H](CO)O2)nn1	.	1.5	1.0	-0.2	.
C[C@@H]1CN([C@@H](C)CO)C(=O)c2cc(NC(=O)Nc3cccc4ccccc34)ccc2O[C@H]1CN(C)C(=O)Nc1ccc2c(c1)OCO2	.	-11.8	4.0	-0.3	.
C[C@@H]1CCCCO[C@H](CN(C)C(=O)c2ccncc2)[C@@H](C)CN([C@H](C)CO)C(=O)c2cc(NS(=O)(=O)c3cn(C)cn3)ccc2O1	.	-3.0	-1.5	0.4	.
COc1cccc(OCC(O)CN2CCC(CN3C(=O)c4cccc5cccc(c45)C3=O)CC2)c1 (configuration not stated)	45.5*	-2.6	6.4	0.2	3.5
COc1ccc(-c2[nH]ncc2/C=N\NC(=O)c2ccc(C(C)(C)C)cc2)cc1OC	-9.1	0.1	.	0.0	.
O=C(c1cc(-c2ccc(Cl)c(Cl)c2)on1)N1CCOCC1	50.2*	12.8	3.0	-0.2	-0.4
Cc1ccc2nc(NC(=O)CNS(=O)(=O)c3ccc(Br)s3)sc2c1	19.4*	.	.	.	-4.7
CCOc1cc(C(=O)Nc2ccc3c4c(cccc24)C(=O)N3CC)cc(OCC)c1OCC	24.1*	2.1	.	.	4.7
CCOc1ccccc1CNC(=O)CCNC(=O)Cn1ccc2ccccc2c1=O	22.7*	.	.	.	2.1
SMILES	dFosB act-1	S100A4 MyoIIA	CFTR F508del cor	FGF22 binding	dFosB act-2
C[C@H]1CCCCO[C@H](CN(C)S(=O)(=O)c2ccccc2)[C@@H](C)CN([C@@H](C)CO)C(=O)c2cc(NS(C)(=O)=O)ccc2O1	.	-0.6	3.2	0.0	.
Cc1noc(C)c1S(=O)(=O)Nc1cccc2c1O[C@@H](CN(C)S(=O)(=O)c1cn(C)cn1)[C@@H](C)CN([C@@H](C)CO)C2=O	.	-2.5	-1.1	0.4	.
Cc1ccc(-c2cc3c(N=O)c4ccccc4c-3n[nH]2)cc1	32.0*	-0.3	0.2	0.2	1.7
CCC(=O)N1C[C@@H](O)COC[C@@H]2O[C@H](CC(=O)NCc3cc(F)cc(F)c3)CC[C@H]21	.	.	-0.7	0.1	.
COc1ccccc1N(C(=O)c1snc(C(N)=O)c1N)C(C(=O)NCc1ccccc1)c1ccc(O)cc1 (configuration not stated)	2.7	-5.6	0.8	0.2	.
Cc1ccc(C(=O)c2oc3ccccc3c2NC(=O)c2cc(-c3ccccc3O)n[nH]2)cc1	30.9*	.	.	.	-4.8
CC(=O)Nc1ccc(NC(=O)C(=O)NCC(c2ccco2)N2CCc3ccccc3C2)cc1 (configuration not stated)	22.3*	1.0	3.1	-0.1	2.8
COC(=O)Cn1c(=NC(=O)CSCC(=O)NC2CCCCC2)sc2cc(OC)ccc21	29.4*	.	.	.	-1.4
CCOc1ccc2nc(C)cc(Nc3ccc4c(c3)OCCO4)c2c1	43.5*	.	.	.	4.4
COC(=O)c1ccc2c(c1)nc(C)n2CCO	-5.8	.	.	.	.
O=C(Nc1ccccc1)c1cnc(-c2ccccc2)nc1-c1ccccc1	47.9*	.	.	.	3.1
COc1ccc(-c2ccc3c(c2)O[C@@H](CN(C)Cc2cccnc2)[C@H](C)CN([C@@H](C)CO)S3(=O)=O)cc1	.	10.3	1.0	-0.4	.
C[C@]12CCC(=O)C=C1CC[C@@H]1[C@@H]2[C@@H](O)C[C@]2(C=O)[C@@H](C(=O)CO)CC[C@@H]12	1.3	6.1	-0.3	0.3	.
CO[C@H]1CN(C)C(=O)c2ccc(NS(=O)(=O)c3cccc(F)c3)cc2OC[C@@H](C)N(C(=O)Cc2cccnc2)C[C@H]1C	.	7.2	1.9	-0.3	.
CCOc1ccc(/C=N/N2C(=O)C(CC(=O)Nc3ccc(F)cc3F)SC2=NC)cc1OC (configuration not stated)	25.7*	-4.8	0.9	-0.1	-0.3
COc1cccc(S(=O)(=O)N[C@@H]2CC[C@@H](CC(=O)NCc3ccccc3)O[C@H]2CO)c1	.	-6.8	0.9	0.0	.
COc1ccc2cc3c(N)nn(C(=O)Cc4ccc(Cl)cc4)c3nc2c1	-0.3	-2.7	1.7	0.1	.
O=C(Nc1nc(-c2ccc(F)cc2)cs1)c1cccnc1	34.4*	-2.4	1.5	0.2	1.3
COc1ccc(NC(=O)Nc2cccc3c2O[C@@H](CN(C)C(=O)Nc2ccc(C(F)(F)F)cc2)[C@@H](C)CN([C@H](C)CO)C3=O)cc1	.	.	-1.6	0.0	.
CCCCN(C)Cc1c(C)[nH]c2ccc(C)cc2c1=O	-6.9	.	.	.	.
Cc1noc(C)c1S(=O)(=O)N(C)C[C@H]1OCCCC[C@H](C)Oc2ccc(NC(=O)Cc3ccccc3)cc2C(=O)N([C@H](C)CO)C[C@H]1C	.	-5.6	-4.5	-0.5	.

Compound activity as filed in PubChem.
